# Assays:
# MAP kinase p38 [1] = molecular target: T1, MAP kinase p38 (Homo sapiens, UniProt O15264+Q15759+Q16539+P53778); assay: Inhibition of p38 MAP kinase related interleukin (IL1-beta (cytokine) release from human whole blood; format: functional, tissue-based
# Method in brief: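 Human whole blood preincubated 15 min (37 °C, 5% CO₂) with compound from 70:30 Cremophor EL/ethanol stock dilutions (vehicle 1% in all samples). Stimulated with LPS (E. coli 026:B6), 1 µg/mL, 4 h, 37 °C. Reaction stopped on ice, then centrifuged. Supernatant IL-1β measured by ELISA. IC50 read from semilog plot of % reduction vs vehicle controls. At least duplicate.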
# MAP kinase p38 [2] = molecular target: T1, MAP kinase p38; assay: Inhibition of p38 MAP kinase related TNF-alpha release from human whole blood; format: functional, tissue-based
# MAP kinase p38 [3] = molecular target: T1, MAP kinase p38; assay: Inhibition of p38 MAP kinase related interleukin (IL1-beta (cytokine) release from human peripheral blood mononuclear cells
# MAP kinase p38 [4] = molecular target: T1, MAP kinase p38; assay: Inhibition of p38 MAP kinase related TNF-alpha release from peripheral blood mononuclear cells (PBMC); format: functional
# MAP kinase p38 [5] = molecular target: T1, MAP kinase p38; assay: Inhibition of Mitogen-activated protein kinase p38; format: protein assay
Structure (SMILES),IC50 (MAP kinase p38 [1]),IC50 (MAP kinase p38 [2]),IC50 (MAP kinase p38 [3]),IC50 (MAP kinase p38 [4]),IC50 (MAP kinase p38 [5])
CSc1ccc(CSc2ncc(-c3ccc(F)cc3)c(-c3ccncc3)n2)cc1,> 100 µM,> 100 µM,7.4 µM,60 µM,
C[S+]([O-])c1ccc(CSc2nc(O)c(-c3ccc(F)cc3)c(-c3ccncc3)n2)cc1 (stereo unspecified),> 100 µM,> 100 µM,25.5 µM,27 µM,
CS(=O)(=O)c1ccc(CSc2ncc(-c3ccc(F)cc3)c(-c3ccncc3)n2)cc1,> 100 µM,> 100 µM,7.7 µM,17.8 µM,
C[S+]([O-])c1ccc(CSc2ncc(-c3ccc(F)cc3)c(-c3ccncc3)n2)cc1 (stereo unspecified),45.5 µM,95.5 µM,5.6 µM,14.1 µM,36 µM
C[S+]([O-])c1ccc(CSc2ncc(-c3ccncc3)c(-c3ccc(F)cc3)n2)cc1 (stereo unspecified),> 100 µM,> 100 µM,17.8 µM,29.9 µM,
C[S+]([O-])c1ccc(CSc2ncc(-c3ccc(F)cc3)c(-c3cccnc3)n2)cc1 (stereo unspecified),> 100 µM,> 100 µM,75.5 µM,54 µM,

# Next, values leading:
IC50 (MAP kinase p38 [1]),IC50 (MAP kinase p38 [2]),IC50 (MAP kinase p38 [3]),IC50 (MAP kinase p38 [4]),IC50 (MAP kinase p38 [5]),Structure (SMILES)
4 µM,47.5 µM,0.9 µM,15 µM,,C[S+]([O-])c1ccccc1CSc1nc(-c2ccc(F)cc2)c(-c2ccncc2)[nH]1 (stereo unspecified)
2.78 µM,20.3 µM,0.88 µM,3.65 µM,4 µM,C[S+]([O-])c1ccc(CSc2nc(-c3ccc(F)cc3)c(-c3ccncc3)[nH]2)cc1 (stereo unspecified)
4.1 µM,33.5 µM,1 µM,23.5 µM,,C[S+]([O-])c1cccc(CSc2nc(-c3ccc(F)cc3)c(-c3ccncc3)[nH]2)c1 (stereo unspecified)
,,5.4 µM,6.5 µM,19 µM,C[S+]([O-])c1cccc(CSc2ncc(-c3ccc(F)cc3)c(-c3ccncc3)n2)c1 (stereo unspecified)

# — ChEMBL document CHEMBL1135478, “From imidazoles to pyrimidines: new inhibitors of cytokine release” (J Med Chem, 2002)
